# Screening results (PubChem BioAssay)
# KCNQ1 act: potentiates or activates the human KCNQ1 potassium channel; CHO-K1 KCNQ1, thallium flux FluxOR fluorescence; hits give high values; AID 2648; P51787; actives 0.35% (n = 310,000); B-score at 10 µM;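 active = fluorescence ratio B-score, a plate-corrected score, at least three library SD, with initial intensity B-score within 5 SD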
#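 Test system: CHO-K1 cells stably expressing KCNQ1 / Medium: assay buffer / Also added: depolarizing K+/Tl+ stimulus, K2SO4 and Tl2SO4 each 12.5 mM in 5x stock / Incubation: 90 min dye loading and 20 min compound exposure, both at room temperature / Signal: thallium influx via FluxOR fluorescence, kinetic imaging / Evaluation: B score of baseline-normalized fluorescence ratio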
# KCNQ1 block: inhibitors of human KCNQ1 potassium channel; B-score at 10 µM; AID 2642; P51787; CHO-K1 KCNQ1, FluxOR thallium flux fluorescence; hits give high values; actives 1.3% (n = 310,000);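 active = compounds whose thallium flux B-score, printed positive for inhibition, exceeds three library SD while starting fluorescence stays within three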;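 also: channel opened by potassium depolarization with thallium stimulus after 20 min compound exposure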
# KCNK9 block: human KCNK9 channel inhibition; Q9NPC2; HEK293 KCNK9, FluxOR thallium flux fluorescence; hits give low values; B-score at 10 µM; actives 1.2% (n = 310,000); AID 488922;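 active = ratio B-score over 3 SD below the library mean, with starting fluorescence within 5 SD of its mean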;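 also: negative B-score means less thallium flux so channel inhibition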
# hERG rescue: shields human hERG channel from block by proarrhythmic agents | Q12809 | CHO-hERG, FluxOR thallium flux, dofetilide IC70 present | activation (rescue from dofetilide block), less the hit threshold, % at 10 µM | actives 0.51% (n = 310,000) | AID 1511;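 active = activation above the mean of controls blocked by dofetilide plus 5 SD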;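 also: thallium influx through hERG after potassium depolarization seen as dye fluorescence rise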
# KCNK3 block: human KCNK3 channel inhibition, primary screen. actives 0.84% (n = 340,000). AID 602410. B-score at 10 µM. CHO-KCNK3 thallium flux, FluxOR fluorescence; hits give low values;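 active = B-score under library mean minus 4 SD, starting fluorescence ratio at most library mean plus 5 SD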;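 also: more negative B-score means stronger inhibition of thallium flux through KCNK3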
# Target sequence (O14649 whole entry, looked up): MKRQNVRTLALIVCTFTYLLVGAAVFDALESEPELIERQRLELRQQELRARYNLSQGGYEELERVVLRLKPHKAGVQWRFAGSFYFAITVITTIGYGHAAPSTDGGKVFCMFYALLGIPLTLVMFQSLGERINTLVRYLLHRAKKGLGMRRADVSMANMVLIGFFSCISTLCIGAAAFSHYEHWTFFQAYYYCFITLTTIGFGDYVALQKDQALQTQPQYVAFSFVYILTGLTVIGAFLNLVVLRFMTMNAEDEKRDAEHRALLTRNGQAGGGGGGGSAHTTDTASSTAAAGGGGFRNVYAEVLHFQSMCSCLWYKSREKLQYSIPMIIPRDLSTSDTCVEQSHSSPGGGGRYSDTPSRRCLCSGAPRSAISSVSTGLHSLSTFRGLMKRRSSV
# Kir21 block: blocks the mouse Kir2.1 inward-rectifier potassium channel | actives 0.85% (n = 310,000) | HEK293-Kir2.1, FluxOR thallium flux fluorescence; hits give low values | B-score at 10 µM;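 active = fluorescence ratio B-score at or below minus 3 SD of library scores, with starting-brightness B-score within 2 SD, cut at about -4.2 in these data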;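 also: channel flux triggered by added potassium and thallium sulfate stimulus; B-score of peak minus minimum fluorescence over baseline after thallium stimulus; more negative B-score means stronger Kir2.1 block with less thallium influx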
# Starred values were filed as active, the others as inactive; i = inactive; · = no result given. In the library only some 3.8% were active in any assay of this set; here they are far more common.
SMILES,KCNQ1 act,KCNQ1 block,KCNK9 block,hERG rescue,KCNK3 block,Kir21 block
OCC(CO)c1cnnc2ccccc12,·,·,·,·,i,·
CC(=O)c1cccc(NC(=O)C(C)OC(=O)Cc2c[nH]c3ccccc23)c1 (configuration not stated),i,i,i,-19,i,-1.5
Nc1nc(CCl)nc(Nc2ccc3ccccc3c2)n1,13*,i,i,-10,i,-0.43
CCOc1ccccc1CN1CCN(CC2=Cc3cc(OC)ccc3OC2)CC1CCO (configuration not stated),i,i,i,-21,i,0.01
CSC(=S)N/N=C/c1ccc(N(C)C)cc1,9*,i,i,-11,i,1.1
CC(=O)Oc1ccc(C(=O)N2c3ccccc3NC(=O)C2C)cc1 (configuration not stated),i,i,i,-12,i,-1.6
N#C/C(=C\c1ccc(C#N)cc1)C(=O)N1CCCC1,i,6*,i,-13,i,-0.66
CCCCn1c(N)c(N(CC(C)C)C(=O)CSc2nnc(C)n2-c2ccc(OC)cc2)c(=O)[nH]c1=O,i,i,i,-14,i,0.39
O=C1NC(=O)C2(CCCCC2)N1,·,·,·,·,i,·
COC(=O)c1ccccc1CSc1nsc(/C=C/N(C)C)c1C#N,i,6*,i,-20,i,-0.12
CN(C)S(=O)(=O)c1ccc(N2CCCC2)c(C(=O)Nc2ccccc2)c1,i,i,i,-11,i,1.9
Clc1ccc(CN2CCC(c3nc4ccc(Cl)cc4[nH]3)CC2)cc1,i,i,i,-13,i,-8*
CCOC(=O)C1=C(c2ccccc2)NC(=O)NC1c1ccc(OC)c(OC)c1 (configuration not stated),i,i,i,5.7*,i,0.1
CCc1ccc(S(=O)(=O)NCc2csc(-c3ccccc3)n2)s1,i,i,i,-7,i,-6.3*
CSC1=C(C#N)C(c2ccccc2Cl)C2=C(N1)c1ccccc1C2=O (configuration not stated),i,i,i,-19,i,-1.6
CC12CCC(C(=O)NCc3ccc4c(c3)OCO4)(CC1=O)C2(C)C (configuration not stated),i,i,i,5.3*,i,2.2
COc1ccc(N=C2S/C(=C\c3ccc(OC(C)C(=O)O)c(OC)c3)C(=O)N2CCc2c[nH]c3ccccc23)cc1 (configuration not stated),i,11*,i,-14,i,-0.78
Cc1ccc(NC(=O)N2CCCN(Cc3ccc(F)cc3)C2)cc1C,i,i,i,-14,i,-5.4*
CCN(CCO)Cc1csc2cc(C)ccc12,i,i,i,-6,i,0.83
Cc1ccc(S(=O)(=O)Nc2cc(Cl)c(O)cc2C)cc1,i,i,i,-15,i,-5.6*
O=C(Nc1ccc(Br)cc1Cl)Nn1cnnc1,i,i,i,6.2*,i,-1.3
Cc1ccc(C)c(S(=O)(=O)NCc2ccc(C(=O)N3CCCCC3C)cc2)c1 (configuration not stated),i,i,-6.8*,-14,i,-1.6
COc1cc(CN(C)CC2CCCN(CCc3cccc(C(F)(F)F)c3)C2)ccc1O (configuration not stated),i,i,i,-7,i,-1.2
CCOc1cccc(CNCCO)c1OCc1ccc(Cl)cc1Cl,i,i,i,-10,i,-6.1*
Cc1ccc(OCCNC(=O)c2cc(C(=O)NCCOc3ccc(C)cc3)cc([N+](=O)[O-])c2)cc1,i,10*,i,-3,i,1.6
SMILES,KCNQ1 act,KCNQ1 block,KCNK9 block,hERG rescue,KCNK3 block,Kir21 block
CCN(CC(=O)Nc1cc(Cl)ccc1C)C(=O)c1oc2ccc(OC)cc2c1C,i,i,i,-14,i,-0.91
Cc1ccccc1NC(=O)CN1C(=O)c2ccccc2C1=O,i,i,i,-6,i,-1.1
CCOC(=O)c1c(-c2ccccc2)oc2ccc(OCC(O)CN(C)C)cc12 (configuration not stated),i,i,i,-14,i,-7.8*
CCCCNC(=S)Nc1ccccc1Cc1ccccc1,i,i,i,-11,i,-4.7*
O=C(NNC(=S)NCC1CCCO1)c1cc(Br)ccc1Cl (configuration not stated),i,i,i,-15,i,-0.78
COc1ccccc1NS(=O)(=O)c1ccc(-c2cnc(C3CC3)o2)cc1,i,i,i,-8,i,-1.1
O=C(NC1CCN(Cc2ccccc2)CC1)c1cc(S(=O)(=O)Nc2ccc(F)cc2)ccc1Cl,·,·,·,·,i,·
COc1ccc(C)cc1-n1nnnc1SCC1CCCCO1 (configuration not stated),i,i,i,-3,i,-4.7*
C=CCn1c(=N)n(CC(O)COc2ccccc2OC)c2ccccc21 (configuration not stated),i,i,i,-11,i,0.02
COc1ccc(Cl)cc1-c1n[nH]c(=S)n1Cc1ccccc1,i,i,i,-5,i,-4.3*
Cc1noc(C)c1CSc1nc2[nH]ncc2c(=O)n1-c1ccccc1,i,i,i,-7,i,-0.91
COc1ccccc1NC(=O)Nc1ccc(-n2ccc(C(F)(F)F)n2)cc1,i,i,-7.8*,-7,i,-0.01
CC(C)NC(=O)/C(C#N)=C/c1ccc(N(C)C)o1,i,7*,i,-14,i,-3.7
O=C(N/N=C/c1cn(-c2ccccc2)nc1-c1cccs1)c1ccc(Cl)cc1,i,i,i,-15,i,-2.3
CC(=O)Nc1ccc(NC(=O)C(C)NC(C)c2cccc3ccccc23)cc1 (configuration not stated),i,i,i,-10,i,-1.7
Cc1ccccc1NC(=O)C(c1ccccc1)C1CCCC1 (configuration not stated),i,i,i,-11,i,0.21
CCCCC(C(=O)NC1CCCC1)N(Cc1ccccc1)C(=O)c1snc(C(N)=O)c1N (configuration not stated),i,10*,i,-12,i,1.2
Cc1ccc(-n2c(C)cc(C3N=C(N)Nc4nc5ccccc5n43)c2C)c(C)c1 (configuration not stated),i,i,-7.5*,-3,i,0.08
CCCCN(c1ccccc1)S(=O)(=O)N(C)C,i,i,i,-9,i,-5.1*
CCOC(=O)/C(C#N)=C/c1ccc(SC)cc1,i,i,i,42*,i,0.84
Oc1ccccc1-c1cc(C(F)(F)C(F)F)nc(-c2ccccc2)n1,i,i,i,-6,i,0.05
Cc1ccc(N2CC(C(=O)OCC(=O)c3ccc[nH]3)CC2=O)cc1 (configuration not stated),i,i,i,-18,i,-0.26
